Bioassay records deposited in PubChem by several laboratories.
This is a sample that favours compounds with a hit; in the whole collection about 1.4% have one here.
FXIa inh 1536 – factor XIa (human) inhibition; purified FXIa, Boc-Glu-Ala-Arg-AMC fluorogenic substrate; inhibition, % at 5 µM; 220,000 tested, 0.14% active; AID 798;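 active = inhibition of at least 40%; inactive = inhibition below 40%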;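 also: fluorescence of freed AMC excited at 355 nm; 0% = enzyme without compound and 100% = no enzyme blank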
m-calpain inh – calpain II (pig) inhibition; inhibition, % at 16 µM; 220,000 tested, 0.37% active; purified calpain II, fluorogenic peptide substrate, 30 min;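 active = inhibition above about 50%, limit read from the data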
thrombin 1536 – thrombin (human) inhibition; P00734; alpha-thrombin, Boc-VPR-AMC fluorogenic substrate cleavage; inhibition, % at 5 µM; 220,000 tested, 0.26% active; AID 1046;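 active = inhibition at or above 40%; inactive = inhibition below 40%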;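 also: 0% = enzyme with no compound and 100% = wells without enzyme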
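System: Human alpha-thrombin protein | Medium: pH 7.5 Tris (50 mM) with NaCl 150 mM, Tween 20 0.05% | Times: Enzyme reaction carried out at room temperature | Detection: AMC fluorescence, 355/460 nm | Evaluation: Percent inhibition scaled between no-compound controls and no-enzyme blanks | Benchmarks: Enzyme without compound as high, wells lacking enzyme as low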
FXIIa inh – inhibitors of human coagulation factor XIIa; inhibition, % at 5 µM; 220,000 tested, 0.3% active; P00748; purified FXIIa, Boc-QGR-AMC fluorogenic substrate, 2 h; in the data active = inhibition above about 40%;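 also: 0% = enzyme with no compound and 100% = blank without enzyme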
Target sequence (P00748 20-372 limits assumed): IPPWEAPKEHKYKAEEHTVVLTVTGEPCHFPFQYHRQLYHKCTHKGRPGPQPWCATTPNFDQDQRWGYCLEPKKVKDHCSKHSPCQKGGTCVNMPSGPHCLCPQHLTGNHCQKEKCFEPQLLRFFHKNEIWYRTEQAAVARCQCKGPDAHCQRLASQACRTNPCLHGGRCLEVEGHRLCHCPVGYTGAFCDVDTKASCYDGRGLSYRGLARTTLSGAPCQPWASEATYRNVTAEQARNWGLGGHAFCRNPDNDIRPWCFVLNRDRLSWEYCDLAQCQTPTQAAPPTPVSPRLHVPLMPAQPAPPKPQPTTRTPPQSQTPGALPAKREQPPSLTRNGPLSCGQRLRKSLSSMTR
Target sequence (P00748 373-615 limits assumed): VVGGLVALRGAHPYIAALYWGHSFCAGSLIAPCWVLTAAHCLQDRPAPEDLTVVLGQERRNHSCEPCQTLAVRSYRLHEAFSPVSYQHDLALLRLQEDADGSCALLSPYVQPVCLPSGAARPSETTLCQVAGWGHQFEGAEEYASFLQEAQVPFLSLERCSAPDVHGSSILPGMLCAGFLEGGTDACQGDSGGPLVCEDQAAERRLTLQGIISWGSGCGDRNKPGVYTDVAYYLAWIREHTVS
KLK5 inh – inhibitors of human kallikrein 5; Q9Y337; recombinant hK5, fluorogenic AMC substrate cleavage; inhibition, % at 5 µM; 210,000 tested, 0.59% active; AID 873;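 active = inhibition of 40% or more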;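 also: 0% = enzyme controls without compound and 100% = no-enzyme blanks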
* hit, by the source's call; x = not tested or not shown.

SMILES | FXIa inh 1536 | m-calpain inh | thrombin 1536 | FXIIa inh | KLK5 inh
NC(=O)CSc1ccc(-c2ccc(F)cc2)nn1 | -7.3 | -5.4 | -7.1 | 3.7 | -5.6
COC(=O)CS(=O)(=O)c1nnc([C@H](Cc2ccccc2)NC(=O)OC(C)(C)C)o1 | 0.1 | -14.1 | 2.0 | 42.1* | -4.9
CCn1cc(C(C)NC(=O)Nc2ccc3c(c2)OCO3)c(C)n1 (stereo unspecified) | -4.4 | -31.4 | 3.1 | 1.0 | -11.6
O=[N+]([O-])c1ccc(OCCO)c(P(=O)(c2ccccc2)c2ccccc2)c1 | 69.6* | 6.3 | 7.0 | 24.3 | 33.2
Cc1nn2c(NCCCN(C)C)c3c(nc2c1-c1ccccc1)CCC3 | 3.4 | -34.4 | 67.6* | 3.3 | 56.2*
CCOC(=O)CNC(=O)Cc1ccc(OC)cc1 | 19.2 | -2.0 | 11.8 | 42.7* | 25.4
Cc1ccc(NC2=NC3(CCCC3)N=C(N)N2)c(C)c1 | -0.5 | 13.2 | -6.3 | x | 1.4
Nc1nc(SCC(=O)Nc2ccc(Cl)cn2)n[nH]1 | 13.3 | 7.2 | x | 4.8 | 7.2
O=c1c2ccccc2nc(SCc2cn3ccsc3n2)n1-c1ccccc1 | -0.9 | 11.7 | 2.8 | 19.7 | -12.5
O=C(NCCCn1ccnc1)c1cc2cc([N+](=O)[O-])ccc2oc1=O | 3.9 | 4.7 | -7.6 | 7.8 | -11.4
O=S(=O)(NC(=NCCc1ccc(Cl)cc1)c1ccccc1Cl)c1cccs1 | 0.7 | 21.1 | 1.2 | 4.8 | 2.9
Cc1cccc(N/C=C/C(=C(C#N)C#N)N(C)C)c1 | 8.6 | 60.4* | 0.1 | 8.6 | -15.6
Cc1ccc(NC(=O)C(C)N2CCOCC2)c(C(=O)c2ccccc2)c1 (stereo unspecified) | 4.5 | 14.5 | 19.4 | 14.3 | 42.5*
COc1ccc(OC)c(C2=Nn3c(nnc3-c3ccco3)SC2)c1 | 0.5 | 5.1 | 6.4 | 5.5 | -4.9
CN(C)c1cccc(/C=C(\C#N)c2ccccc2)c1 | 2.9 | 34.6 | -0.6 | 9.2 | -0.4
CCOC(=O)N1CCC(NC(=O)c2ccc3c(c2)ncn3C2CCCC2)CC1 | 0.3 | 76.9* | -12.0 | 7.1 | -17.0
Cc1ccc(S(=O)(=O)N2CCOCC2)cc1C(=O)Nc1ccc(S(=O)(=O)Nc2nccs2)cc1 | -4.4 | -42.8 | -4.9 | 5.9 | -2.6
O=C(Nc1ccc2c(c1)OCO2)C1CCN(C(=O)c2ccc(Br)cc2)CC1 | 1.8 | -10.8 | 6.5 | 10.6 | -0.6
COc1c(C(CC(C)C)OC(C)=O)ccc2c1C(=O)OCc1cc(C)cc(O)c1O2 (stereo unspecified) | 4.6 | 12.0 | 6.1 | 12.6 | 5.3
CCc1nc2n(n1)C(O)c1cc([N+](=O)[O-])ccc1S2 (stereo unspecified) | 0.1 | 9.4 | -1.9 | 11.8 | -1.2
CN(C)c1ccc(C2CC(=O)C=C(Nc3ccccc3N)C2)cc1 (stereo unspecified) | 4.3 | 3.2 | -0.8 | 6.7 | 0.8
Cc1ccc(N2C(=O)[C@@H]3[C@H](C2=O)C2c4ccccc4C=CN2[C@@H]3C(=O)c2ccco2)cc1 (stereo partly specified) | 10.3 | -35.7 | 14.6 | 11.7 | 5.2
Cc1nnc(SCc2nnc(-c3ccccc3Br)o2)n1-c1ccccc1 | -6.8 | -54.6 | 40.9* | 1.2 | -20.7
O=C(CSc1nnc(-c2ccccc2F)n1C1CC1)Nc1cccnc1Cl | 6.3 | -1.0 | -7.3 | 11.5 | -15.4
COC(=O)c1c(NC(=O)CC2SC(N)=NC2=O)sc(C)c1C (stereo unspecified) | -4.4 | -12.5 | -5.0 | 4.3 | -9.1
SMILES | FXIa inh 1536 | m-calpain inh | thrombin 1536 | FXIIa inh | KLK5 inh
CN(C)CCN(C)Cc1ccccc1Sc1cccc2ccccc12 | -3.2 | -11.2 | -9.1 | 2.9 | -8.4
O=C(CN(C(=O)CSc1nnc(COc2ccccc2)o1)c1ccc(F)cc1)NC1CCCCC1 | 6.1 | 48.1 | 25.0 | 31.2 | 129.5*
Cc1ccc(N2C(=S)NC3c4ccccc4OC2(C)C3C(=O)N(C)C)cc1 (stereo unspecified) | -0.1 | -27.1 | 44.4* | 15.3 | 5.2
Cc1ccccc1N1C(=O)C(Cc2ccc(F)cc2)S/C1=C(\C#N)C(N)=O (stereo unspecified) | -4.6 | 28.1 | 0.5 | 4.0 | -5.8
COc1cccc(-n2c(CN3CCN(c4ccccc4)CC3)nc3ccc([N+](=O)[O-])cc3c2=O)c1 | 8.2 | -21.8 | -4.9 | 14.5 | -17.0
O=C(COC(=O)c1c2ccccc2cc2ccccc12)Nc1ncc(C(F)(F)F)cc1Cl | 15.1 | -52.1 | 8.0 | 0.5 | 59.4*
CC(C)c1ccccc1NC(=O)COC(=O)c1ccc(Cl)c(S(=O)(=O)N2CCCCCC2)c1 | 2.2 | 26.8 | -9.0 | 0.8 | -18.3
CN1CCC(N(C)C(=O)c2cc(=O)c3ccccc3o2)CC1 | 28.7 | 21.4 | 3.2 | 22.5 | 23.3
O=C(CSc1nnnn1-c1ccc2c(c1)OCCO2)OC1CCCCC1 | -6.9 | 71.2* | -2.9 | 0.0 | -28.5
Cc1ccc(S(=O)(=O)C(C#N)=C2N(C)c3ccccc3N2C)cc1 | -4.2 | 0.9 | 4.3 | 0.6 | 1.3
O=C(c1ccc(COc2ccccc2Br)o1)N1CCN(c2ccccn2)CC1 | 8.2 | 21.7 | 12.5 | 16.5 | 49.8*
CSC(=O)NC(=O)NC(=O)c1ccc([N+](=O)[O-])cc1 | -2.3 | -21.8 | -4.6 | 1.7 | -1.7
Cc1c(NS(=O)(=O)c2ccc(Cl)c(C(=O)OCC(=O)NCc3ccco3)c2)c(=O)n(-c2ccccc2)n1C | 18.5 | 25.8 | 45.8* | 17.4 | 24.1
Clc1ccccc1-c1nnc2sc(-c3cccs3)nn12 | 2.0 | 51.7* | 0.4 | 0.5 | 0.3
COc1ccccc1C1C=C(c2ccc(Cl)cc2)Nc2nc(N3C(=O)CCC3=O)nn21 (stereo unspecified) | 3.0 | -286.5 | 50.0* | 13.4 | -33.7
CCn1c(C)nc2cc(C(=O)N/N=C(\C)c3ccc(OC)cc3O)ccc21 | 42.6* | -0.3 | 57.8* | 35.6 | 30.3
O=C(CN(Cc1cccs1)C(=O)CCC(=O)Nc1nccs1)NCc1ccccc1 | 7.6 | 12.2 | 16.7 | 106.8* | 104.6*
COc1cccc(N2CCN(C3CC(=O)N(c4ccc(F)c(Cl)c4)C3=O)CC2)c1 (stereo unspecified) | -4.1 | 3.0 | 0.1 | -3.0 | 44.0*
CCOc1ccc(NC(=O)CN2C(=O)CSC(C)C2=O)cc1 (stereo unspecified) | -8.4 | -10.0 | -29.4 | 1.5 | -6.6
O=C(NNC1=NCCCCC1)Nc1cccc(Cl)c1 | 46.6* | 22.3 | 40.1* | 41.6* | 23.9
COc1ccc(S(=O)(=O)NC(C)C(=O)Nc2cccc(C(C)=O)c2)cc1 (stereo unspecified) | -13.9 | 33.0 | 46.9* | 4.2 | -10.1
CO/N=C(\N)c1nonc1N | 57.6* | 7.7 | 16.9 | 24.8 | 21.9
Cn1cc(C(=O)NCc2cccnc2)c(=O)c2cc(S(=O)(=O)N3CCCCCC3)ccc21 | 0.2 | 22.8 | 12.3 | 11.4 | 2.0
COC(=O)c1ccc(C(=O)NCCCCO)cc1 | -1.9 | 2.8 | -1.7 | 6.2 | 0.7
O=C(CCCCCN1C(=O)c2ccccc2C1=O)Nc1ccc(S(=O)(=O)N2CCCCC2)cc1 | 4.4 | 53.4* | 4.3 | 19.2 | -1.1
CC(C)N(Cc1nc(-c2ccccc2)no1)C(=O)CCCN1C(=O)c2ccccc2C1=O | -2.0 | 64.4* | -6.5 | 0.4 | 2.3
Cc1cc(NC(=O)c2ccc(S(=O)(=O)N(C)CC3CCCO3)cc2)no1 (stereo unspecified) | -1.4 | -59.4 | -0.5 | 6.2 | 2.3
O=C(CC(C(=O)NCc1ccccc1)c1nc2ccccc2c(=O)[nH]1)NCc1ccccc1 (stereo unspecified) | 3.6 | -1.7 | 1.7 | 10.7 | 2.0
